For 76 molecules, IC50 and inhibition results are on record in ChEMBL document CHEMBL4028856, “Discovery of Small Molecules Targeting the Synergy of Cardiac Transcription Factors GATA4 and NKX2-5” (J Med Chem, 2017).

Activity calls are given as the source filed them. The rule behind the calls is not given here. A value given as a limit tells only on which side of the number the result lay.

One test deals with GATA4/NKX2-5 (Mus musculus, UniProt P42582+Q08369). Briefly: Inhibition of mouse GATA4/NKX2-5 transcriptional synergy expressed in African green monkey COS-1 cells measured after 30 hrs by dual luciferase reporter gene assay. Format: cell-based. The gist of the method:
(§1)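 COS-1 cells co-transfected (Fugene 6, DNA:reagent 1:3) with p3xNKE-luc, Renilla pRL-TKd238 control, and pMT2-GATA4, pMT2-NKX2-5, both, or empty pMT2; DNA balanced with pMT2. Compounds added 6 h post-transfection in 0.1% DMSO, medium renewed at 24 h, lysis at 30 h. Dual-luciferase read-out, firefly/Renilla normalized to vehicle; duplicate wells.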

For test [1], the target named is GATA4/NKX2-5 (Mus musculus) (UniProt Q08369+P42582). Briefly: Inhibition of mouse GATA4/NKX2-5 transcriptional synergy expressed in African green monkey COS-1 cells at 20 uM measured after 30 hrs by dual luciferase reporter gene assay. As to conditions: 5 uM, in the assay text read “5 uM” for “20 uM”. The format is cell-based. In outline: as §1
In test [2] the target is T1, GATA4/NKX2-5 (Rattus norvegicus) (UniProt P46152+O35767). Briefly: Inhibition of GATA4/NKX2-5 interaction in neonatal rat ventricular cardiomyocytes assessed as decrease in endothelin-1 induced mRNA level of ANP at 20 uM preincubated for 1 hr followed by endothelin-1 addition measured after 23 hrs by real-time PCR analysis. In outline: (§2)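 Neonatal rat ventricular myocytes (2–4-day-old Sprague-Dawley or Wistar), preplated, seeded on 6-well plates, moved to complete serum-free medium next day and cultured 24 h. Compounds (10–100 μM) added 1 h before 100 nM endothelin-1 or none; ANP and BNP mRNA quantified by RT-PCR at 24 h, normalized to 18S RNA, relative to vehicle; mean ± SD, n = 3–6.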

In test [3] the target is T1, GATA4/NKX2-5 (Rattus norvegicus). Briefly: Inhibition of GATA4/NKX2-5 interaction in neonatal rat ventricular cardiomyocytes assessed as decrease in endothelin-1 induced mRNA level of BNP at 20 uM preincubated for 1 hr followed by endothelin-1 addition measured after 23 hrs by real-time PCR analysis. The gist of the method: as §2

Chain of GATA4/NKX2-5 (Q08369 whole entry): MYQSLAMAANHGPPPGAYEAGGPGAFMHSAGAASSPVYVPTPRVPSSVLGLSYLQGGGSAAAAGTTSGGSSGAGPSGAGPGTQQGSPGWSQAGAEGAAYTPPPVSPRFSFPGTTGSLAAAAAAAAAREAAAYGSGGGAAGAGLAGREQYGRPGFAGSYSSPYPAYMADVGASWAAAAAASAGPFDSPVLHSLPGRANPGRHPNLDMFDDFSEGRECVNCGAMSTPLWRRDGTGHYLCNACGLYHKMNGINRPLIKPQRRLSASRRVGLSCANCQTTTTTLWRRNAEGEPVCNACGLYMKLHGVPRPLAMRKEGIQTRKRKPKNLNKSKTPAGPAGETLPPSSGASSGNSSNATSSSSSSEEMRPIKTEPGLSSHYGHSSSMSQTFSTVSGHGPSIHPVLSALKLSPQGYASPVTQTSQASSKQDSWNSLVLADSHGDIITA
Chain of GATA4/NKX2-5 (P42582 whole entry): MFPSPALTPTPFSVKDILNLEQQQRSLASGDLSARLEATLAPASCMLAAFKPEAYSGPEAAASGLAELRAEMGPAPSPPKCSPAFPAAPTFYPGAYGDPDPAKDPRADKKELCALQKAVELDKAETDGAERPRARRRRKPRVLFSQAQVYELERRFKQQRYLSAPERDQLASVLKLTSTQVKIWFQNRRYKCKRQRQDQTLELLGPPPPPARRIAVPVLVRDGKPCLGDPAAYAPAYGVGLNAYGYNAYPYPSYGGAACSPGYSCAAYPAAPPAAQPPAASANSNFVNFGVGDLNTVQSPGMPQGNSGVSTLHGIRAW

In the case of `O=c1cc(-c2ccc(O)cc2)oc2cc(O)cc(O)c12` [APIGENIN], the IC50 at GATA4/NKX2-5 is 24 µM.
Take `CC(C)c1ccc(/C=N/n2c(S)nnc2-c2cccnc2)cc1`: the IC50 on GATA4/NKX2-5 was more than 50 µM.
Consider `CCOc1ccc(NC(=O)c2c(-c3ccccc3)noc2C)cc1`, for which the IC50 on GATA4/NKX2-5 stood at 20 µM.
On to `CCOc1ccc(/C=C2\SC(=O)N(CC)C2=O)cc1`, for which the IC50 at GATA4/NKX2-5 came to 5 µM. The inhibition result in test [1] was “Active”.
As to `CCN(CC)c1ccc(/C=N/n2c(S)nnc2-c2ccc(OC)cc2)cc1`, the IC50 at GATA4/NKX2-5 worked out at 19 µM.
Still for that read-out and setting: the figure for `Cc1onc(-c2ccccc2)c1C(=O)Nc1ccc(-c2nnc3n2CCCCC3)cc1` is 20 µM; for `Cc1nc(-c2ccc(NC(=O)c3c(-c4ccccc4)noc3C)cc2)cs1` it is more than 50 µM; for `Cc1ccc(C(=O)Nc2ccc(C(=O)OCC(C)C)cc2)cc1C` it is more than 50 µM.
Same read-out and setting: the figure for `Cc1onc(-c2ccccc2)c1C(=O)Nc1ccc2c(c1)CCC2` is 17 µM; for `Cc1onc(-c2ccccc2)c1C(=O)Nc1cccc(S(=O)(=O)NC2=NC=CC2)c1` it is 28 µM.
On the same count and under the same terms, the figure for `CCN1C(=O)S/C(=C\c2ccc(N3CCCC3)c(F)c2)C1=O` is 8 µM; for `CC(C)(C)c1ccc(/C=N/n2c(S)nnc2-c2cccnc2)cc1` it is 30 µM; for `CC(C)CCN1C(=O)S/C(=C\c2ccc(N(C)C)cc2)C1=O` it is 10 µM.
Regarding `CC(C)COC(=O)c1ccc(NC(=O)c2cccs2)cc1`, the IC50 on GATA4/NKX2-5 stood at 9 µM. Moreover, in test [2], the inhibition entry is “Active”.
Regarding `CC(C)CNC(=O)c1ccc(NC(=O)c2ccccc2)cc1`, the IC50 on GATA4/NKX2-5 was more than 50 µM.
On to `CCN(CC)S(=O)(=O)c1cccc(NC(=O)c2c(-c3ccccc3)noc2C)c1`, for which, on GATA4/NKX2-5, the IC50 is more than 50 µM.
Still for that read-out and setting: with `Cc1onc(-c2ccccc2)c1C(=O)Nc1ccc(-n2cnnn2)cc1` the figure was more than 50 µM; with `CC(C)(C)c1ccc(/C=N/n2c(S)nnc2-c2ccncc2)cc1`, 7 µM; with `CC(C)CNC(=O)c1ccc(NC(=O)c2cccs2)cc1`, more than 50 µM.
In the case of `CCC(C)c1ccc(NC(=O)c2c(-c3ccccc3)noc2C)cc1` (configuration not stated), on GATA4/NKX2-5, the IC50 is 32 µM.
Still for that read-out and setting: with `CCN(CC)c1ccc(/C=N/n2c(S)nnc2C2CCCCC2)cc1` the figure was 6 µM.
Still for that read-out and setting: the figure for `Cc1onc(-c2ccccc2)c1C(=O)Nc1ccc(C(C)C)cc1` is 16 µM; for `COc1cccc(/C=N/n2c(SC)nnc2-c2ccccc2)c1OC` it is more than 50 µM.
`CCOc1ccc(/C=N/n2c(SC)nnc2-c2ccccc2)cc1OCC`: at GATA4/NKX2-5, the IC50 was found to be 30 µM.
In the case of `CCCCOc1ccc(/C=N/n2c(S)nnc2CC)cc1`, the IC50 on GATA4/NKX2-5 is more than 50 µM.
Consider `Cc1onc(-c2ccccc2)c1C(=O)Nc1ccc(Sc2nccn2C)cc1`, for which the 50% inhibitory concentration (IC50) at GATA4/NKX2-5 was more than 50 µM.
Same read-out and setting: the figure for `O=C1NC(=O)/C(=C/c2cccc([N+](=O)[O-])c2)S1` is 20 µM; for `CCCOc1ccc(NC(=O)c2c(-c3ccccc3)noc2C)cc1` it is more than 50 µM; for `CC(C)CNC(=O)c1ccc(NC(=O)C2CCCO2)cc1` (configuration not stated) it is more than 50 µM.
For the molecule `CC(C)CNC(=O)c1ccc(NC(=O)C(F)(F)F)cc1`, the half-maximal inhibitory concentration (IC50) on GATA4/NKX2-5 amounted to 42 µM.
For the molecule `Cc1onc(-c2ccccc2Cl)c1C(=O)Nc1ccc(C(C)(C)C)cc1`, the IC50 on GATA4/NKX2-5 worked out at 22 µM.
Still for that read-out and setting: the figure for `Sc1nnc(-c2ccccc2)n1/N=C/c1ccc(OC2CCCC2)cc1` is 37 µM; for `CCOc1ccccc1/C=N/n1c(S)nnc1-c1ccccc1` it is 8 µM; for `CC(C)CNC(=O)c1ccc(NC(=O)C2CCCCC2)cc1` it is more than 50 µM.
Turning to `Cc1onc(-c2ccccc2)c1C(=O)Nc1ccc(C#N)c(Cl)c1`, the IC50 on GATA4/NKX2-5 is 16 µM. Moreover, the inhibition result in test [2] is “Active”.
As for `Cc1onc(-c2ccccc2)c1C(=O)Nc1ccc(C(=O)OC(C)C)cc1`, the IC50 on GATA4/NKX2-5 is 20 µM.
The same measure, in the same setting: with `Cc1cccc(/C=N/n2c(S)nnc2-c2ccccc2)c1` the figure was more than 50 µM.
On to `CCc1ccc(/C=C2\SC(=O)NC2=O)cc1`, for which the IC50 on GATA4/NKX2-5 came out at 21 µM.
As for `Cc1onc(-c2ccccc2)c1C(=O)Nc1ccc(Oc2ccccc2)cc1`, the IC50 on GATA4/NKX2-5 is more than 50 µM.
`Fc1cccc(/C=N/n2c(S)nnc2-c2ccccc2)c1`: the IC50 on GATA4/NKX2-5 was more than 50 µM.
On the same count and under the same terms, with `CCOc1ccc(/C=C2\SC(=O)N(CC)C2=O)cc1OCC` the figure was 26 µM; with `O=c1cc(-c2ccc(O)c(O)c2)oc2cc(O)cc(O)c12` [LUTEOLIN], 22 µM.
For the molecule `CCNc1ccc(NC(=O)c2c(-c3ccccc3)noc2CO)cc1`, the IC50 on GATA4/NKX2-5 was more than 50 µM.
Still for that read-out and setting: the figure for `CCCC(=O)Nc1ccc(C(=O)NCC(C)C)cc1` is more than 50 µM.
Take `Cc1onc(-c2ccccc2)c1C(=O)Nc1ccc(OC(C)C)cc1`: the IC50 on GATA4/NKX2-5 was 13 µM. In test [2], the inhibition entry is “Active”.
On to `Cc1onc(-c2ccccc2)c1C(=O)Nc1ccc(S(=O)(=O)Nc2ncccn2)cc1`, for which, on GATA4/NKX2-5, the IC50 stood at 28 µM.
Still for that read-out and setting: the figure for `CCN(CC)c1ccc(/C=N/n2c(S)nnc2-c2ccccc2)c(OC)c1` is more than 50 µM; for `COc1ccc(/C=N/n2c(S)nnc2-c2ccccc2)cc1C` it is 11 µM.
Regarding `Cc1onc(-c2ccccc2)c1C(=O)Nc1ccc(OC(F)(F)F)cc1`, on GATA4/NKX2-5, the IC50 is 11 µM. Besides, the inhibition entry in test [3] and in test [2] was “Active” in each case.
In the case of `CCN(CC)S(=O)(=O)c1cc(NC(=O)c2c(-c3ccccc3)noc2C)ccc1C`, the IC50 at GATA4/NKX2-5 is more than 50 µM.
In the case of `COc1cccc(C(=O)Nc2ccc(C(=O)NCC(C)C)cc2)c1`, on GATA4/NKX2-5, the half-maximal inhibitory concentration (IC50) was more than 50 µM.
In the case of `COc1ccc(/C=N/n2c(S)nnc2C2CCCCC2)cc1OCc1ccccc1`, at GATA4/NKX2-5, the IC50 came out at 10 µM.
On the same count and under the same terms, the figure for `CCCOC(=O)c1ccc(NC(=O)c2c(-c3ccccc3)noc2C)cc1` is more than 50 µM.
The same measure, in the same setting: with `CCC(CC)C(=O)Nc1ccc(C(=O)NCC(C)C)cc1` the figure was more than 50 µM.
The same measure, in the same setting: with `O=C(O)/C(=C/c1ccccc1)c1c(F)c(F)c(F)c(F)c1F` the figure was 50 µM; with `Cc1onc(-c2ccccc2)c1C(=O)Nc1ccc2c(c1)OC1(CCCC1)O2`, 23 µM.
With `CCC(C)c1ccc(NC(=O)c2c(-c3ccccc3Cl)noc2C)cc1` (configuration not stated), the IC50 at GATA4/NKX2-5 came out at 20 µM.
The same measure, in the same setting: with `CC(C)COC(=O)c1ccc(NC(=O)COc2ccccc2Cl)cc1` the figure was more than 50 µM; with `CN(C)c1ccc(/C=N/n2c(S)nnc2-c2ccncc2)cc1`, 7 µM.
`Cc1onc(-c2ccccc2)c1C(=O)Nc1ccc(C(C)(C)C)cc1`: the IC50 on GATA4/NKX2-5 is 18 µM.
Consider `COc1cccc(/C=N/n2c(S)nnc2-c2ccccc2)c1OC`, for which the IC50 on GATA4/NKX2-5 turned out to be 8 µM.
Still for that read-out and setting: with `CC(C)CNC(=O)c1ccc(NC(=O)C2CC2)cc1` the figure was 23 µM; with `CCOc1ccc(/C=N/n2c(S)nnc2C2CCCCC2)cc1`, 7 µM; with `Cc1onc(-c2ccccc2)c1C(=O)Nc1ccc(S(=O)(=O)N2CCOCC2)cc1`, more than 50 µM.
On to `COc1cccc(/C=N/n2c(S)nnc2-c2ccccc2)c1`, for which the IC50 at GATA4/NKX2-5 is more than 50 µM.
The same measure, in the same setting: the figure for `CC(C)COC(=O)c1ccc(NC(=O)CCC(=O)O)cc1` is 37 µM; for `Cc1onc(-c2ccccc2)c1C(=O)Nc1cccc(S(=O)(=O)N2CCCC2)c1` it is 33 µM; for `Cc1onc(-c2ccccc2)c1C(=O)Nc1ccc(N2CCCCC2)cc1` it is more than 50 µM.
On the same count and under the same terms, with `C=CCc1cccc(/C=N/n2c(S)nnc2-c2ccccc2)c1O` the figure was 20 µM; with `Sc1nnc(-c2ccccc2)n1/N=C/c1cccc(Oc2ccccc2)c1`, 13 µM.
`c1ccc(-c2nonc2-c2ccccc2)cc1`: the IC50 on GATA4/NKX2-5 is 50 µM.
Same read-out and setting: with `Cc1onc(-c2ccccc2)c1C(=O)Nc1cccc(C(=O)NC2CC2)c1` the figure was 20 µM.
The same measure, in the same setting: the figure for `Cc1onc(-c2ccccc2)c1C(=O)Nc1ccc(N2CCOCC2)cc1` is more than 50 µM.
`COc1ccc(/C=N/n2c(SC)nnc2-c2ccccc2)cc1C`: the IC50 at GATA4/NKX2-5 worked out at 24 µM.
On the same count and under the same terms, the figure for `Cc1onc(-c2ccccc2Cl)c1C(=O)Nc1ccc(N2CCOCC2)cc1` is 38 µM.
In the case of `Cc1onc(-c2ccccc2)c1C(=O)Nc1cccc(S(=O)(=O)NCc2ccco2)c1`, the IC50 at GATA4/NKX2-5 was determined as 20 µM.
